Data set [1] relates to Anopheles funestus FANG (susceptible). Put plainly: Glazed tile contact bioassay, strain FANG. The format is in vivo. The conditions noted are these: for LC50: female adults, contact exposure 30 min; for LC50 / LC50 (solo contact toxicity of synergist): mortality 24 h; for LC50 (solo contact toxicity of synergist): synergist alone, 30 min exposure. The method in brief:
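Adults aged 3–5 days, chilled to anaesthetize, recovered 1 h, then held 30 min on acetone-treated glazed tiles in two replicates of 10. Kept overnight on 10% dextrose; mortality scored at 24 h. Acetone-only control; Abbott correction for 5–20% control mortality, above 20% invalid. At least five repeats; probit LC50 with 95% CI. Synergist solo toxicity was tested the same way at 250–10,000 ppm.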

Data set [2] addresses para-type voltage-gated sodium channels of Musca domestica (Musca domestica, UniProt Q25439). Put plainly: Fluorescence-based membrane potential cation influx assay. The format is cell-based. The conditions noted are these: for EC50: EC50, HEK293-VGSC cells, membrane potential fluorescence.
Data set [3] deals with Anopheles funestus FUMOZ-R (resistant). Put plainly: Glazed tile contact bioassay, strain FUMOZ-R. The format is in vivo. As to conditions: for LC50: female adults, contact exposure 30 min; for LC50 / LC50 (solo contact toxicity of synergist): mortality 24 h; for LC50 (solo contact toxicity of synergist): synergist alone, 30 min exposure.
For data set [4], the system named is cytochrome P450s of microsomal preparations of Anopheles funestus strain FANG. Description: Michaelis-Menten kinetics of BOMFC O-debenzylation, FANG microsomes. The data set is classed as biochemical. The conditions noted are these: read-out: apparent Km. The method in brief:
(§1)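 Microsomes from 30–50 adults, homogenized in pH 7.6 phosphate buffer with sucrose, DTT and EDTA, then spun 5,000× g, 15,000× g and 100,000× g at 4 °C. 4 μg protein incubated 1 h at 20 ± 1 °C with eleven BOMFC levels (200–0.195 μM) and 1 mM NADPH, in 0.01% zwittergent with 0.05% BSA. Stopped with pH 10 red-ox mix; hydroxycoumarin fluorescence read; quadruplicates; Michaelis-Menten fit.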

In data set [5] the test system is cytochrome P450s of microsomal preparations of Anopheles funestus strain FUMOZ-R. Description: Michaelis-Menten kinetics of BOMFC O-debenzylation, FUMOZ-R microsomes. The format is biochemical. As to conditions: read-out: apparent Km. The method, boiled down:
as §1

Another data set concerns the target Drosophila wildtype VGSC. The conditions noted are these: Drosophila wildtype VGSC expressed in Xenopus oocytes; ref Vais et al., 2003; cited from earlier work.

As a reminder, the Km is the concentration of substrate that gives half-maximal velocity. The EC50 is the midpoint of the concentration-response curve. The low end stands for higher potency in that assay, the high end for lower potency in that assay. One may read the mortality as the percentage killed. Low readings indicate more survivors, high ones fewer survivors. The term Kd denotes a measure of binding affinity in units of concentration.

“And” between values parts separate entries of the source, which are not always exact repeats. Equal entries are not always repeated. Some results are limits rather than exact numbers.

Chain of para-type voltage-gated sodium channels of Musca domestica (Q25439 1-2105): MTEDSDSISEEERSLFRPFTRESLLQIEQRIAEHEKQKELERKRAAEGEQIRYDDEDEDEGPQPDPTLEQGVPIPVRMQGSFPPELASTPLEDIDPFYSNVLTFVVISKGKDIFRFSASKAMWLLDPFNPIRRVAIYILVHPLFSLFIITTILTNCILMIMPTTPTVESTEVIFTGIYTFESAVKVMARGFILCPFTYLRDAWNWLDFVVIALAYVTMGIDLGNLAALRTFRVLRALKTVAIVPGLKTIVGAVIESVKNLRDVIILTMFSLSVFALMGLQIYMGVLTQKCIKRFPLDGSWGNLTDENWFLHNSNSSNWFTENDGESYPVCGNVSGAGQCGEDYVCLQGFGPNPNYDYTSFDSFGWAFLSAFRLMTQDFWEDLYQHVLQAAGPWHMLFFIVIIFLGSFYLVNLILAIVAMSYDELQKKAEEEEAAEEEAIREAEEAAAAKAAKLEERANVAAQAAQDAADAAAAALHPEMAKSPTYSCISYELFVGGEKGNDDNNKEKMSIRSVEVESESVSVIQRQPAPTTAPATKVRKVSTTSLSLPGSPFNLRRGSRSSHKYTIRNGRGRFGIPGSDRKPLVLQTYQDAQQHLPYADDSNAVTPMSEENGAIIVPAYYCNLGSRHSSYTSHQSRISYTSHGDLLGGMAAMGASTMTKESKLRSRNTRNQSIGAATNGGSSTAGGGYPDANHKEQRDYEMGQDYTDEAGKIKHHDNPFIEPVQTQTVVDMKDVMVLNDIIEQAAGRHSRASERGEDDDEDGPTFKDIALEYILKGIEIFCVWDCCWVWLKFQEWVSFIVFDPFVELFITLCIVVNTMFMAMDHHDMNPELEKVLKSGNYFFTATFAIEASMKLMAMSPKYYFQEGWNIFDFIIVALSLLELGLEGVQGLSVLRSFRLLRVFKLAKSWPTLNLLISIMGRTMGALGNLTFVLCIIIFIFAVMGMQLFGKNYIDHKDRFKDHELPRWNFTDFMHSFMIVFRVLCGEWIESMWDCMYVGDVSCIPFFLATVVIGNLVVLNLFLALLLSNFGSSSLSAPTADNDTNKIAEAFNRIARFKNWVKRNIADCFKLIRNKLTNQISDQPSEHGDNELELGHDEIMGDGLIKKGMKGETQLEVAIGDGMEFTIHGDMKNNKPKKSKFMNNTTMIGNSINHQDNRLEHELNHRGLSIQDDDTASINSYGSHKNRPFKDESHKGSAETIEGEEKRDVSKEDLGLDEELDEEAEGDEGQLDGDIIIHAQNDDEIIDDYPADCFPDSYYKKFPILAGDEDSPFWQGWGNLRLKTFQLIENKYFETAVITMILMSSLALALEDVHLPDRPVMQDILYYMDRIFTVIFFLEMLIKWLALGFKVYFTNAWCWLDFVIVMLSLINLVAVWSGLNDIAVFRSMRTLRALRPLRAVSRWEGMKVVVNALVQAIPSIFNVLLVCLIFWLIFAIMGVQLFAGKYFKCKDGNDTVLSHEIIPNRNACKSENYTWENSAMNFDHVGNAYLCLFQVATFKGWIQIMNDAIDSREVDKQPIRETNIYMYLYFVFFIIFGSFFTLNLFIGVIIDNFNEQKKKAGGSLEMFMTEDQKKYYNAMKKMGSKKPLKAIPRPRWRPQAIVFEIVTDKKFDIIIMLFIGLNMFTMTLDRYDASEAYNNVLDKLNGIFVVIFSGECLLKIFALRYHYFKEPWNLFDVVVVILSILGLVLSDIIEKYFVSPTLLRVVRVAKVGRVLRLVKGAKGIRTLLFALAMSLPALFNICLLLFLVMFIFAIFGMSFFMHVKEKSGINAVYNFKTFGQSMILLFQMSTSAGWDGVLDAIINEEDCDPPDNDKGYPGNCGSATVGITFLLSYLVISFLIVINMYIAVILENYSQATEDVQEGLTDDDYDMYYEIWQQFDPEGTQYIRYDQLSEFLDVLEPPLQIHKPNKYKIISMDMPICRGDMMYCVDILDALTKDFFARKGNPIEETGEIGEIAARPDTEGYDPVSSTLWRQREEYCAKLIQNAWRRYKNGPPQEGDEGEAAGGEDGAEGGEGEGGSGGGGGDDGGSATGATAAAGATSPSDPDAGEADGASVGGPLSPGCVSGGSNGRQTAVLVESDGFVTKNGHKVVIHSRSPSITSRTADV

As for `CC1(C)[C@H](C=C(Cl)Cl)[C@H]1C(=O)OCc1c(F)c(F)cc(F)c1F` [Transfluthrin, 2,3,5,6-tetrafluorobenzyl(1R,3S)-3-(2,2-dichlorovinyl)-2,2-dimethylcyclo-propanecarboxylate], the LC50 in data set [1] came out at 0.023 mg/m^2; in data set [3] it was 0.0576 mg/m^2. Besides, the “fold more active than permethrin” value in data set [1] (glazed tile bioassays against strain FANG) was no more than 25 fold. For the same compound, in data set [2] (compared with deltamethrin), the “fold less active on VGSC than deltamethrin” value is “more than 100 fold”.
For the compound `CCCOC/C(=N\c1ccc(Cl)cc1C(F)(F)F)n1ccnc1` [Triflumizole, triflumizole], the figures for the “LC50 (solo contact toxicity of synergist)” value in data set [1] and in data set [3] were 136 mg/m^2 and 392 mg/m^2, respectively.
On to `O=c1cc(C(F)(F)F)c2ccc(OCOCc3ccccc3)cc2o1` [BOMFC, 7-benzyloxymethoxy-4-trifluoromethylcoumarin], for which the Km turned out to be 5.76 µM in data set [4] and 4.41 µM in data set [5].
With `CC1(C)C(C=C(Cl)Cl)C1C(=O)OC(C#N)c1cccc(Oc2ccccc2)c1` (stereo not drawn) [Cypermethrin], the LC50 in data set [1] came to 0.0968 mg/m^2; in data set [3], 7.54 mg/m^2. In addition, the EC50 in data set [2] was found to be 38.9 nM.
`Nn1nnc2ccccc21` [1-ABT, 1-aminobenzotriazole]: the mortality at 750 mg/m2 in data set [1] (Anopheles funestus) and in data set [3] (Anopheles funestus) was less than 10% each time.
On to `CC1(C)C(C=C(Cl)Cl)C1C(=O)OCc1cccc(Oc2ccccc2)c1` (stereo not drawn) [Permethrin, permethrin], for which the LC50 in data set [1] is 0.543 mg/m^2; in data set [3] it was 4.21 mg/m^2. Also, in data set [2], the EC50 is 721 nM. The “RR fold lower than for deltamethrin” value in data set [3] (FUMOZ-R resistance ratio compared with deltamethrin) was roughly 30 fold. The “Resistance ratio (RR)” value in data set [3] (LC50 FUMOZ-R divided by LC50 FANG) turned out to be 7.76.
Regarding `CC1(C)[C@H](C(=O)O[C@H](C#N)c2cccc(Oc3ccccc3)c2)[C@@H]1C=C(Br)Br` [Deltamethrin, deltamethrin], the LC50 is recorded as 0.0206 mg/m^2 in data set [1] and 4.61 mg/m^2 in data set [3]. The EC50 in data set [2] was 5.29 nM and 5.3 nM. For the same compound, the Kd at Drosophila wildtype VGSC is 4.7 nM.
Regarding `CCCCOCCOCCOCc1cc2c(cc1CCC)OCO2` [PBO, piperonyl butoxide], the “LC50 (solo contact toxicity of synergist)” value is listed as 325 mg/m^2 in data set [1] and > 1,000 mg/m^2 in data set [3].

The record behind these values is PMC8906121 (Current Research in Parasitology & Vector-borne Diseases, 2021).
